One series has as its system Aspergillus niger. As to the kind of experiment: Antifungal activity against Aspergillus niger NCIM 548 after 48 hrs by agar well diffusion assay. Type of series: functional. The following applies: NCIM 548, 48 h. In outline: (§1)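 Fungal spore suspensions in sterile distilled water set to final 10⁶ CFU/mL; 0.1 mL spread on Potato-Dextrose-Agar. NCCLS agar well diffusion with NCIM standard strains: 6 mm wells given 0.1 mL compound diluted in 1% DMSO, final 16 to 512 µg/mL. Triplicate plates held 48 h at 28 0.2 °C. MIC is lowest concentration fully inhibiting growth.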
(In general: Agar diffusion results depend on both activity and mobility in agar.)

Another series concerns Candida albicans. The series can be described thus: Antifungal activity against Candida albicans NCIM 3102 after 48 hrs by agar well diffusion assay. The following applies: NCIM 3102, 48 h. Type of series: functional. Summed up:
as §1

The subject of a further series is Bacillus subtilis. The series can be described thus: Antibacterial activity against Bacillus subtilis NCIM 2063 after 24 hrs by agar well diffusion assay. Type of series: functional. The following applies: NCIM 2063, 24 h. Summed up: (§2)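 Agar well diffusion per NCCLS; NCIM standard strains. Nutrient agar seeded with 0.1 mL bacterial suspension in sterile 0.85% saline at 10⁵ CFU/mL. Plates in triplicate, 37 0.5 °C, 24 h. MIC taken as lowest concentration giving complete growth inhibition.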

In a further series the test system is Klebsiella pneumoniae. The series can be described thus: Antibacterial activity against Klebsiella pneumoniae NCIM 5082 after 24 hrs by agar well diffusion assay. Type of series: functional. As to conditions: NCIM 5082, 24 h. Summed up: as §2
A short description of series [1]: Toxicity against Brine shrimp nauplii after 24 hrs. In kind it is organism-based. As to conditions: artemia salina, in vivo; read-out: ED50. In outline: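 Artemia salina nauplii hatched 38 h in sterile brine (sea salt 38 g/L, pH 8.5) under aeration; 10 nauplii per vial exposed to graded compound concentrations in 5 mL final volume, 37 °C, 24 h under incandescent light. Survivors counted; percent lethality versus vehicle-treated controls; ED50 from probit analysis; podophyllotoxin positive control.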

In the next series the test system is Proteus vulgaris. The series can be described thus: Antibacterial activity against Proteus vulgaris NCIM 2813 after 24 hrs by agar well diffusion assay. In kind it is functional. As to conditions: NCIM 2813, 24 h. In outline: as §2
The test system of another series is Micrococcus luteus. As to the kind of experiment: Antibacterial activity against Micrococcus luteus NCIM 2155 after 24 hrs by agar well diffusion assay. Type of series: functional. The following applies: NCIM 2155, 24 h. In outline: as §2
For the next series, the system named is Aspergillus oryzae. The series can be described thus: Antifungal activity against Aspergillus oryzae NCIM 643 after 48 hrs by agar well diffusion assay. Type of series: functional. The following applies: NCIM 643, 48 h. In outline: as §1
For the next series, the system named is Penicillium chrysogenum. As to the kind of experiment: Antifungal activity against Penicillium chrysogenum NCIM 738 after 48 hrs by agar well diffusion assay. Type of series: functional. The following applies: NCIM 738, 48 h. Summed up: as §1
A further series relates to Staphylococcus aureus. The series can be described thus: Antibacterial activity against Staphylococcus aureus NCIM 2079 after 24 hrs by agar well diffusion assay. In kind it is functional. As to conditions: NCIM 2079, 24 h. Summed up:
as §2

The subject of a further series is Escherichia coli. The series can be described thus: Antibacterial activity against Escherichia coli NCIM 2065 after 24 hrs by agar well diffusion assay. In kind it is functional. The following applies: NCIM 2065, 24 h. In outline: as §2
In a further series the test system is Pseudomonas aeruginosa. As to the kind of experiment: Antibacterial activity against Pseudomonas aeruginosa NCIM 2036 after 24 hrs by agar well diffusion assay. As to conditions: NCIM 2036, 24 h. In kind it is functional. Summed up: as §2
For another series, the system named is Bacillus pumilus. As to the kind of experiment: Antibacterial activity against Bacillus pumilus NCIM 2327 after 24 hrs by agar well diffusion assay. As to conditions: NCIM 2327, 24 h.

Each structure is given as a SMILES string. In brackets after ≈: the same amount, converted by molar mass.

For the compound `CCOc1cc(/C=C/C(=O)c2ccccc2NC(=O)NS(=O)(=O)c2ccc(C)cc2)ccc1O`, the MIC – broadly, the lowest concentration that inhibits growth of the organism – in the series with Aspergillus niger is 512 µg/mL (≈ 1070 µM); against Candida albicans, 512 µg/mL (≈ 1070 µM); in the series on Bacillus subtilis it was 128 µg/mL (≈ 266 µM); in the series on Klebsiella pneumoniae, 512 µg/mL (≈ 1070 µM); with Proteus vulgaris it was 512 µg/mL (≈ 1070 µM); against Micrococcus luteus it was 512 µg/mL (≈ 1070 µM). Further, the minimal inhibitory concentration (MIC) was 512 µg/mL (≈ 1070 µM) in the series with Aspergillus oryzae; 512 µg/mL (≈ 1070 µM) against Penicillium chrysogenum; 128 µg/mL (≈ 266 µM) against Staphylococcus aureus; 64 µg/mL (≈ 133 µM) with Escherichia coli; 128 µg/mL (≈ 266 µM) against Pseudomonas aeruginosa; 64 µg/mL (≈ 133 µM) against Bacillus pumilus. The LC50 at 24 h in series [1] turned out to be 19.2 µg/mL (≈ 40 µM).
As to `Cc1ccc(S(=O)(=O)NC(=O)Nc2ccccc2C(=O)/C=C/C=C/c2ccccc2)cc1`, the MIC against Aspergillus niger was 256 µg/mL (≈ 573 µM); in the series on Candida albicans it was 256 µg/mL (≈ 573 µM); against Bacillus subtilis it was 128 µg/mL (≈ 287 µM); in the series with Klebsiella pneumoniae, 256 µg/mL (≈ 573 µM); with Proteus vulgaris, 256 µg/mL (≈ 573 µM); against Micrococcus luteus it was 256 µg/mL (≈ 573 µM). In addition, the MIC came out at 256 µg/mL (≈ 573 µM) against Aspergillus oryzae; 256 µg/mL (≈ 573 µM) in the series on Penicillium chrysogenum; 128 µg/mL (≈ 287 µM) against Staphylococcus aureus; 128 µg/mL (≈ 287 µM) against Escherichia coli; 128 µg/mL (≈ 287 µM) against Pseudomonas aeruginosa; 128 µg/mL (≈ 287 µM) in the series with Bacillus pumilus. In addition, in series [1], the LC50 at 24 h turned out to be 18.2 µg/mL (≈ 40.8 µM).
Regarding `Cc1ccc(S(=O)(=O)NC(=O)Nc2ccccc2C(=O)/C=C/c2ccc(N(C)C)cc2)cc1`, the MIC in the series on Aspergillus niger is 256 µg/mL (≈ 552 µM); against Candida albicans it was 128 µg/mL (≈ 276 µM); against Bacillus subtilis, 64 µg/mL (≈ 138 µM); against Klebsiella pneumoniae it was 128 µg/mL (≈ 276 µM); against Proteus vulgaris it was 128 µg/mL (≈ 276 µM); against Micrococcus luteus it was 128 µg/mL (≈ 276 µM). Besides, the MIC was determined as 256 µg/mL (≈ 552 µM) against Aspergillus oryzae; 256 µg/mL (≈ 552 µM) against Penicillium chrysogenum; 64 µg/mL (≈ 138 µM) with Staphylococcus aureus; 64 µg/mL (≈ 138 µM) against Escherichia coli; 64 µg/mL (≈ 138 µM) in the series on Pseudomonas aeruginosa; 64 µg/mL (≈ 138 µM) with Bacillus pumilus. Besides, the LC50 at 24 h in [1] is 38.1 µg/mL (≈ 82.2 µM).
In the case of `Cc1ccc(S(=O)(=O)NC(=O)Nc2ccccc2C(=O)/C=C/c2cccc(F)c2)cc1`, the minimum inhibitory concentration (MIC) in the series on Aspergillus niger was found to be 64 µg/mL (≈ 146 µM); in the series on Candida albicans it was 64 µg/mL (≈ 146 µM); in the series with Bacillus subtilis, 16 µg/mL (≈ 36.5 µM); in the series on Klebsiella pneumoniae, 64 µg/mL (≈ 146 µM); against Proteus vulgaris, 64 µg/mL (≈ 146 µM); with Micrococcus luteus, 64 µg/mL (≈ 146 µM). The MIC with Aspergillus oryzae worked out at 64 µg/mL (≈ 146 µM); with Penicillium chrysogenum it was 64 µg/mL (≈ 146 µM); against Staphylococcus aureus, 16 µg/mL (≈ 36.5 µM); against Escherichia coli it was 16 µg/mL (≈ 36.5 µM); in the series with Pseudomonas aeruginosa, 16 µg/mL (≈ 36.5 µM); in the series on Bacillus pumilus it was 16 µg/mL (≈ 36.5 µM). Further, the LC50 at 24 h in [1] was 4.13 µg/mL (≈ 9.42 µM).
Regarding `Cc1ccc(S(=O)(=O)NC(=O)Nc2ccccc2C(=O)/C=C/c2cccc(O)c2)cc1`, the minimum inhibitory concentration (MIC) with Aspergillus niger, against Candida albicans, against Bacillus subtilis, in the series with Klebsiella pneumoniae, in the series with Proteus vulgaris and in the series with Micrococcus luteus was 512 µg/mL (≈ 1170 µM) in each case. Further, the MIC against Aspergillus oryzae, in the series with Penicillium chrysogenum, against Staphylococcus aureus, against Escherichia coli, against Pseudomonas aeruginosa and in the series on Bacillus pumilus was 512 µg/mL (≈ 1170 µM) in each case. For the same compound, in series [1], the LC50 at 24 h came out at 39.3 µg/mL (≈ 89.9 µM).
Consider `Cc1ccc(S(=O)(=O)NC(=O)Nc2ccccc2C(=O)/C=C/c2c3ccccc3cc3ccccc23)cc1`, for which the MIC against Aspergillus niger, in the series on Candida albicans, against Bacillus subtilis, with Klebsiella pneumoniae, in the series on Proteus vulgaris and against Micrococcus luteus was 512 µg/mL (≈ 983 µM) throughout. The MIC in the series on Aspergillus oryzae, against Penicillium chrysogenum, in the series on Staphylococcus aureus, in the series on Escherichia coli, with Pseudomonas aeruginosa and in the series with Bacillus pumilus was 512 µg/mL (≈ 983 µM) in each case. The LC50 at 24 h in series [1] worked out at 44.3 µg/mL (≈ 85.1 µM).
`Cc1ccc(S(=O)(=O)NC(=O)Nc2ccccc2C(=O)/C=C/c2ccccc2O)cc1`: the MIC in the series on Aspergillus niger was 256 µg/mL (≈ 586 µM); with Candida albicans it was 256 µg/mL (≈ 586 µM); against Bacillus subtilis, 512 µg/mL (≈ 1170 µM); against Klebsiella pneumoniae, 256 µg/mL (≈ 586 µM); against Proteus vulgaris, 256 µg/mL (≈ 586 µM); with Micrococcus luteus, 256 µg/mL (≈ 586 µM). Besides, the MIC with Aspergillus oryzae came out at 256 µg/mL (≈ 586 µM); with Penicillium chrysogenum, 256 µg/mL (≈ 586 µM); with Staphylococcus aureus it was 256 µg/mL (≈ 586 µM); against Escherichia coli it was 512 µg/mL (≈ 1170 µM); in the series on Pseudomonas aeruginosa it was 512 µg/mL (≈ 1170 µM); in the series on Bacillus pumilus, 512 µg/mL (≈ 1170 µM). For the same compound, the LC50 at 24 h in [1] was determined as 32.3 µg/mL (≈ 74.1 µM).
On to `Cc1ccc(S(=O)(=O)NC(=O)Nc2ccccc2C(=O)/C=C/c2ccc(O)cc2)cc1`, for which the MIC turned out to be 128 µg/mL (≈ 293 µM) in the series with Aspergillus niger; 128 µg/mL (≈ 293 µM) against Candida albicans; 256 µg/mL (≈ 586 µM) against Bacillus subtilis; 128 µg/mL (≈ 293 µM) against Klebsiella pneumoniae; 128 µg/mL (≈ 293 µM) in the series on Proteus vulgaris; 128 µg/mL (≈ 293 µM) against Micrococcus luteus. Moreover, the MIC in the series with Aspergillus oryzae came to 128 µg/mL (≈ 293 µM); in the series on Penicillium chrysogenum it was 128 µg/mL (≈ 293 µM); against Staphylococcus aureus, 256 µg/mL (≈ 586 µM); against Escherichia coli, 128 µg/mL (≈ 293 µM); against Pseudomonas aeruginosa, 256 µg/mL (≈ 586 µM); against Bacillus pumilus, 128 µg/mL (≈ 293 µM). Besides, the LC50 at 24 h in [1] was 24.3 µg/mL (≈ 55.7 µM).
